Assay results of several laboratories.
Protocols differ between the studies behind these lines.
Target: Dual specificity testis-specific protein kinase 1 (TESK1, Homo sapiens, UniProt Q15569)

For `COc1cc(/C=C/C(=O)CC(=O)/C=C/c2ccc(O)c(OC)c2)ccc1O`, the activity vs control was 101% (enzyme activity; inhibitor; 1 µM).
With `O=C(Nc1cnn(-c2csc(C(=O)NC3COC3)c2)c1)Nc1ccccc1Cl` the remaining activity was 100% (enzyme activity; inhibitor; 5 µM).
The remaining binding of `c1ccc(N2CCN(Cc3nc4ccccc4[nH]3)CC2)nc1` is reported as 97% (binding; competition with immobilised ligand; 1 µM).
`COc1cc(Nc2cnc(C#N)c(O[C@H](C)CN(C)C)n2)ncc1-c1cnn(C)c1` gave a remaining activity of 110% (enzyme activity; inhibitor; radiometric; 1 µM).
`Cc1sc(C(=O)NC2COC2)cc1-n1cc(NC(=O)Nc2c(F)cccc2Cl)cn1` gave a remaining activity of 88% (enzyme activity; inhibitor; 10 µM).
With `Nc1ncnc2occ(-c3ccc(NC(=O)Nc4cc(C(F)(F)F)ccc4F)cc3)c12` the remaining signal was 7.4% (cell-free assay; inhibitor; 20 µM).
The remaining activity of `CC(C)(O)[C@H]1CC[C@H](Nc2ccc3ncc(-c4cccc(C(F)(F)F)c4)n3n2)CC1` is reported as 83.5% (enzyme activity; inhibitor; 1 µM).
`O=C1CCc2cc(Nc3cc(OC4CCOCC4)c([N+](=O)[O-])cc3Cl)ccc2N1` has a remaining binding of 92% (cell-free assay; competition with immobilised ligand; 1 µM).
`Cc1ccc(C(=O)Nc2ccc(CN3CCN(C)CC3)c(C(F)(F)F)c2)cc1C#Cc1cnc2cccnn12` gave a remaining activity of 100% (enzyme activity; inhibitor; 23.5 nM).
